# Measured values gathered from unrelated publications.
# Lines come from different studies, so protocols differ.
# dxs: 1-deoxy-D-xylulose-5-phosphate synthase (dxs, Deinococcus radiodurans, UniProt Q9RUB5)
# HTR2C: 5-hydroxytryptamine receptor 2C (HTR2C, Homo sapiens, UniProt P28335)
# blaNDM-1: Metallo-beta-lactamase type 2 (blaNDM-1, Klebsiella pneumoniae, UniProt C7C422)
# HLA class I histocompatibility antigen, B alpha chain: HLA class I histocompatibility antigen, B alpha chain (Homo sapiens, UniProt P01889)
# FAAH: Fatty-acid amide hydrolase 1 (FAAH, Homo sapiens, UniProt O00519)
SMILES,target,assay,conditions,IC50
COCCn1c2nc(=O)n(-c3ccccc3)c(=O)c-2nc2ccccc21,"mRNA cap guanine-N(7) methyltransferase (RNMT, Homo sapiens, UniProt O43148)","enzyme activity, inhibitor",,35.5 µM
CCCCCCCCCCCCCCC(Br)C(=O)O (stereo not shown),"Palmitoyltransferase ZDHHC20 (ZDHHC20, Homo sapiens, UniProt Q5W0Z9)","enzyme activity, inhibitor",,5.33 µM
CSCC[C@H](NC(=O)[C@H](C)NC(=O)[C@H](CC(C)C)NC(=O)[C@H](C)NC(=O)[C@H](Cc1c[nH]c2ccccc12)NC(=O)[C@H](C)NC(=O)[C@@H](NC(=O)[C@@H]1CCCN1C(=O)[C@H](CO)NC(=O)[C@H](CO)NC(=O)[C@@H](N)CO)C(C)C)C(=O)N[C@@H](CCCNC(=N)N)C(=O)O,dxs,"enzyme activity, inhibitor, absorbance",,9.5 µM
COc1cc(CC(C)N)c(OC)cc1I (racemic),HTR2C,"ligand displacement, radioligand",,0.00046 µM
CCN(CC)C(=O)N[C@@H]1C[C@@H]2c3cccc4[nH]cc(c34)C[C@H]2N(C)C1,blaNDM-1,"enzyme activity, inhibitor",,> 30 µM
c1ccc(CN(CCN(Cc2ccccn2)Cc2ccccn2)Cc2ccccn2)nc1,blaNDM-1,"enzyme activity, inhibitor, fluorescence",,0.644 µM
CC[C@H](C)[C@H](NC(=O)[C@H](CCCNC(=N)N)NC(=O)[C@@H]1CCCN1C(=O)[C@H](C)N)C(=O)N[C@H](C(=O)N[C@@H](Cc1ccccc1)C(=O)NCC(=O)NCC(=O)N1CCC[C@H]1C(=O)O)[C@@H](C)O,"HLA class I histocompatibility antigen, B alpha chain","ligand displacement, radioligand",,0.059 µM
CSCC[C@H](NC(=O)[C@H](Cc1c[nH]c2ccccc12)NC(=O)CNC(=O)[C@H](Cc1ccc(O)cc1)NC(=O)[C@H](C)NC(=O)[C@@H](CCC(=O)O)NC(=O)CN1CCN(CC(=O)O)CCN(CC(=O)O)CCN(CC(=O)O)CC1)C(=O)N[C@@H](CC(=O)O)C(=O)N(C)[C@@H](Cc1ccccc1)C(N)=O,"Gastrin/cholecystokinin type B receptor (CCKBR, Homo sapiens, UniProt P32239)","ligand displacement, radioligand",,0.0404 µM
COc1nn([C@@H](C)c2ccc(CC(C)C)cc2)c(=O)o1,FAAH,"enzyme activity, inhibitor",cell membranes,0.011 µM
CC(C)[C@H](NC(=O)[C@@H](NC(=O)[C@@H](NC(=O)[C@@H](NC(=O)[C@@H](NC(=O)[C@H](Cc1ccccc1)NC(=O)[C@H](CCC(=O)O)NC(=O)[C@@H](N)CC(=O)O)C(C)C)C(C)C)C(C)C)[C@@H](C)O)C(=O)O,"HLA class I histocompatibility antigen, B alpha chain","ligand displacement, radioligand",,52.8 µM
O=C(Cc1ccccc1)N[C@H](C(=O)O)[C@@H]1N=C(C(=O)O)C(CSC(C(=O)O)c2ccccc2)CS1 (stereo partly shown),blaNDM-1,"enzyme activity, inhibitor, absorbance",,> 100 µM
C[C@H](N)Cn1ncc2ccc3c(c21)CCCO3,"D(3) dopamine receptor (Drd3, Rattus norvegicus, UniProt P19020)","ligand displacement, radioligand",,7.2 µM
CCCCCNC(=N)N/N=C/c1c[nH]c2ccc(OC)cc12,HTR2C,"ligand displacement, radioligand",,0.197 µM
O=C(O)c1cccc(C(=O)O)n1,blaNDM-1,"enzyme activity, inhibitor, fluorescence",,4.26 µM
CC[C@H](C)[C@H](NC(=O)[C@H](CCCNC(=N)N)NC(=O)[C@H](CC(C)C)NC(=O)[C@@H](N)Cc1ccccc1)C(=O)N[C@@H](CCCNC(=N)N)C(=O)N1CCC[C@H]1C(=O)N[C@@H](CCCCN)C(=O)O,"B2 bradykinin receptor (BDKRB2, Homo sapiens, UniProt P30411)","ligand displacement, radioligand",,0.14 µM
CC(C)[C@H](NC(=O)[C@@H](NC(=O)[C@H](CCCNC(=N)N)NC(=O)[C@H](C)NC(=O)[C@H](C)NC(=O)[C@H](CCC(=O)O)NC(=O)[C@H](CO)NC(=O)[C@H](C)NC(=O)[C@@H](N)Cc1ccccc1)C(C)C)C(=O)O,"HLA class I histocompatibility antigen, B alpha chain","ligand displacement, radioligand",,8.55 µM
COc1ncccc1-c1cnn2ccc(N3CCN(C(=O)OC(C)C)CC3)nc12,"BMP-2-inducible protein kinase (BMP2K, Homo sapiens, UniProt Q9NSY1)","enzyme activity, inhibitor",,0.014 µM
C[C@H](N)[C@H](O)c1cccc(O)c1,"5-hydroxytryptamine receptor 2B (HTR2B, Homo sapiens, UniProt P41595)","ligand displacement, radioligand",,7.38 µM
CSCC[C@H](NC(=O)[C@H](CCC(N)=O)NC(=O)[C@H](C)NC(=O)[C@H](CO)NC(=O)[C@@H](N)CO)C(=O)N[C@@H](CC(N)=O)C(=O)N[C@@H](CC(C)C)C(=O)N[C@@H](CC(N)=O)C(=O)N[C@H](C(=O)N[C@@H](Cc1ccccc1)C(=O)N[C@@H](CC(C)C)C(=O)N[C@@H](CC(N)=O)C(=O)O)[C@@H](C)O,dxs,"enzyme activity, inhibitor, absorbance",pH 7.6,> 1000 µM
CN(Cc1ccccc1)C(=O)Oc1nsnc1N1CCCCC1,FAAH,"enzyme activity, inhibitor",cell membranes,0.0631 µM
O=C(O)C1CSC(C(=O)O)N1 (stereo not shown),blaNDM-1,"enzyme activity, inhibitor, fluorescence",,55 µM
CC[C@H](C)[C@H](NC(=O)[C@@H](NC(=O)[C@@H](NC(=O)[C@H](CC(N)=O)NC(=O)[C@@H](NC(=O)[C@H](CO)NC(=O)[C@H](CC(N)=O)NC(=O)[C@H](CC(C)C)NC(=O)[C@@H](N)Cc1ccc(O)cc1)[C@@H](C)O)C(C)C)[C@@H](C)O)C(=O)O,"HLA class I histocompatibility antigen, B alpha chain","ligand displacement, radioligand",,7.93 µM
